FN deposit inh: fibronectin deposition inhibition; AH1F fibroblasts, Alexa488-fibronectin deposition fluorescence, overnight; inhibition, % at 12.6 µM; 350,000 tested, 0.086% active;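 active = mean inhibition across replicates of 30% or more, regardless of how many single replicates reach that level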;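 note: positive control wells lacked labelled fibronectin entirely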
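material = AH1F fibroblast monolayer depositing Alexa488-labelled fibronectin into matrix | amount = 10000 AH1F cells/well | buffer or medium = DMEM plus 2% serum, read in PBS | incubation = 1 h cell adhesion before compound, then overnight fibronectin incubation | detection = fluorescence at 485 nm excitation, 525 nm emission | evaluation = percent inhibition as loss of matrix-bound fibronectin fluorescence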
FGF22 binding: binders of recombinant human FGF22 by thermal shift. 340,000 tested, 1.5% active. activity (Tm shift, normalised), % at 9.99 µM. Q9HCT0. SYPRO orange fluorescence; percent of sucrose octasulfate shift, DMSO zero;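 active = mean Tm shift, scaled 0 neutral to 100 positive control, at about 1.3% or above, every replicate too, limit read from the data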
Target sequence (Q9HCT0 whole entry, looked up): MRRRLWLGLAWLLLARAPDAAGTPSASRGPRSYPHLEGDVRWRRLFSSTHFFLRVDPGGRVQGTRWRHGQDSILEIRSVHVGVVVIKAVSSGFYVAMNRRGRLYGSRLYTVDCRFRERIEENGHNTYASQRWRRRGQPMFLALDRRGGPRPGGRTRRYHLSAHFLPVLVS
DENV2 CPE: protects cells from dengue virus 2 cytopathic effect; DENV2-infected cells, cytopathic effect rescue, plate reader; CPE inhibition, % at 9.99 µM; 350,000 tested, 1.7% active; in the data active = CPE inhibition above about 20%, passing the limit was not always enough; tested in BHK-21 cells;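 note: 0% = median of neutral control wells and 100% = median of positive control wells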
ARNT-TACC3 inh: disruptors of human ARNT/TACC3 interaction. Q9Y6A5. AlphaScreen His-ARNT PAS-B/GST-TACC3 binding, luminescence; TACC3 fragment carries E629A point mutation. inhibition, % at 9.99 µM. 390,000 tested, 0.66% active;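 active = mean inhibition of replicates at least 50% and at least half of replicates each reaching 50%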;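 note: 0% = complete ARNT plus TACC3 wells and 100% = ARNT alone without TACC3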
XiGFP reactiv: reactivates the inactive X chromosome in mouse fibroblasts; XiGFP mouse fibroblasts, % GFP-positive cells imaging, 3 d; cells co-treated with 5-aza-dC sensitizer; scaled so ellipticine positive control = 100%; activation, % at 7.58 µM; 360,000 tested, 0.055% active; AID 743238;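 active = mean normalized replicate activation at least 10% and every replicate at or above 10%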;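 note: 0% = median of on-plate neutral control wells and 100% = ellipticine 6 µM median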
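Material: XiGFP fibroblasts, SV40-immortalized. Buffer or medium: DMEM plus 5-aza-dC sensitizer. Compound: single concentration per compound, delivered by pin transfer. Times: 3 days compound exposure. Controls: ellipticine 6 µM.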
SIRT5 block: sirtuin-5 (human) deacylase inhibition; AID 652115; inhibition, % at 15 µM; Q9NXA8; 330,000 tested, 1.1% active; Purified SirT5, succinyl-peptide AMC, trypsin-coupled fluorescence; in the data active = inhibition above about 15%
Target sequence (Q9NXA8 whole entry, looked up): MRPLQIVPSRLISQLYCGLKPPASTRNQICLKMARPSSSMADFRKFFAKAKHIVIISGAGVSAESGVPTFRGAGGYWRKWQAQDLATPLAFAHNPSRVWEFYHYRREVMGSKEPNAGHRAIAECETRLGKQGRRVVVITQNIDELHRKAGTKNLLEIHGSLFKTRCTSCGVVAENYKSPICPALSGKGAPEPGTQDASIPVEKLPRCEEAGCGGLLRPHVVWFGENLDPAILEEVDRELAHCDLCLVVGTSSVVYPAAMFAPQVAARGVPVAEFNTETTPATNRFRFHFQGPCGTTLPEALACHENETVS
* hit, by the source's call; i = inactive; ? = inconclusive; . = no result shown. Rows were chosen to be rich in hits. Some 3.8% of all compounds tested hit in one or more screens of this group.

SMILES	FN deposit inh	FGF22 binding	DENV2 CPE	ARNT-TACC3 inh	XiGFP reactiv	SIRT5 block
COc1ccc(NC(=O)N(C)C[C@@H]2Oc3cc(C#CCC(C)C)ccc3S(=O)(=O)N([C@H](C)CO)C[C@H]2C)cc1	.	0	-6	.	-1	25*
CCOC(=O)C1CCN(C(=O)C2CCC(=O)N(Cc3cccc(C(F)(F)F)c3)C2)CC1 (configuration not stated)	7	0	-2	-3	0	-6
CCNC[C@@H]1[C@@H](c2ccc(C#Cc3ccccn3)cc2)[C@@H](CO)N1C(=O)C1CC1	-16	.	.	.	0	.
CN1CCN(C(=O)C[C@@H]2C[C@@H]3c4cc(NC(=O)Nc5ccc(F)cc5)ccc4O[C@@H]3[C@@H](CO)O2)CC1	-18	0	3	-3	0	1
Cc1cc(NC(=O)c2ccccc2F)nc2c1c(=O)oc1ccccc12	-2	44*	15	-5	0	-7
C[C@@H]1CCCCO[C@H](CN(C)C(=O)Nc2ccc3c(c2)OCO3)[C@H](C)CN([C@@H](C)CO)C(=O)c2cc(NC(=O)NC3CCCCC3)ccc2O1	.	0	.	2	0	.
C[C@H]1CN([C@@H](C)CO)C(=O)c2cccc(NS(=O)(=O)c3ccc(Cl)cc3)c2O[C@@H]1CN(C)CC1CC1	.	.	2	-5	.	-4
O=C(NC1CCC1)[C@@H]1[C@@H](CO)[C@@H]2Cn3c(ccc(C4=CCCCC4)c3=O)[C@@H]2N1C(=O)C1CCOCC1	.	0	56*	-3	0	-13
Cc1cn(C2OC(COC(=O)c3ccccc3)C(O)C2Cl)c(=O)[nH]c1=O (configuration not stated)	7	43*	-6	-11	0	1
O=C(Cc1ccccc1[N+](=O)[O-])NCc1ccncc1	-3	.	.	-7	0	0
CC(=O)N(C)C[C@H]1Oc2ccccc2CC(=O)N(C)C[C@H]1C	8	.	.	.	0	.
Cc1ccc(S(=O)(=O)NCC(=O)NCc2cc(=O)n(C)c(=O)n2C)cc1	-3	0	1	-30	0	2
COc1ccc(S(=O)(=O)N2CCCOC2CNC(=O)C(=O)NCCCn2ccnc2)cc1 (configuration not stated)	-5	44*	1	.	0	1
C[C@H]1CN([C@@H](C)CO)C(=O)CCCn2cc(nn2)CO[C@H]1CN(C)Cc1ccc2cccnc2c1	-10	0	-3	0	0	-3
C[C@@H]1CN([C@@H](C)CO)C(=O)Cc2cc(NS(=O)(=O)c3ccccc3)ccc2O[C@@H]1CN(C)C(=O)Nc1ccccc1	.	0	-5	-12	0	-4
O=C(Cc1ccccn1)N[C@H]1CC[C@H](CC(=O)N2CCCCC2)O[C@@H]1CO	-5	1	-5	21	0	4
O=C(CN1CCC(NC(=O)c2ccccc2F)CC1)Nc1ccc2c(c1)OCCO2	-1	43*	.	2	0	-2
COC(=O)[C@H]1[C@H](CO)[C@H]2Cn3c(ccc(C4=CCCCC4)c3=O)[C@H]2N1Cc1cccnc1	.	.	26*	.	0	-14
CN(C)CC(=O)Nc1ccc2c(c1)[C@@H]1C[C@@H](CC(=O)NCc3ccccc3)O[C@@H](CO)[C@@H]1O2	4	0	-3	-5	0	1
COc1ccc(/C=C2/C(=O)N(Cc3ccccc3)N=C2C)cc1	2	0	3	-24	0	1
COc1cccc(S(=O)(=O)N(C)C[C@H]2Oc3cc(C4=CCCCC4)ccc3S(=O)(=O)N([C@H](C)CO)C[C@@H]2C)c1	.	0	4	25	-1	13
COc1ccc(-n2c(C)c(C(C)=O)c3cc(OCC(N)=O)ccc32)cc1	-1	0	5	2	0	-3
O=C(Nn1cc(C(=O)Nc2ccc(F)cc2F)c2ccccc2c1=O)c1cnccn1	1	0	-6	65*	0	2
CCNC(=O)[C@@H]1[C@@H](CO)[C@@H]2Cn3c(ccc(-c4ccc(F)cc4)c3=O)[C@H]1N2C(C)=O	.	0	17	11	0	-17
CO[C@@H]1CN(C)C(=O)c2ccc(NS(C)(=O)=O)cc2OC[C@H](C)N(Cc2cccnc2)C[C@@H]1C	10	0	26*	-1	0	-9
SMILES	FN deposit inh	FGF22 binding	DENV2 CPE	ARNT-TACC3 inh	XiGFP reactiv	SIRT5 block
Cc1noc(C)c1NC(=O)N(C)C[C@H]1OCCCC[C@@H](C)Oc2ccc(NS(=O)(=O)c3cn(C)cn3)cc2C(=O)N([C@H](C)CO)C[C@H]1C	.	0	-14	-1	0	.
CC1(C)C(Cl)C(=O)C(C(=O)c2ccccc2)C(=O)C1Cl (configuration not stated)	-4	0	-4	0	0	94*
Cc1ccc(C(=O)N/N=C/c2cccc(OC(=O)/C=C/c3ccco3)c2)cn1	2	0	.	.	0	24*
Cc1ccc(N=C2NC(=O)/C(=C\c3ccsc3)S2)c(C)c1	1	0	96*	0	0	5
CCS(=O)(=O)N1CC2(CN(Cc3cccc(Cl)c3)[C@H](CO)c3c2c2ccc(OC)cc2n3C)C1	3	0	-7	.	0	26*
Cc1ccc2ncccc2c1	.	0	55*	.	.	.
OC1CCCCC1	.	0	67*	.	.	.
O=C(C[C@@H]1C=C[C@H](NC(=O)Cc2ccccn2)[C@@H](CO)O1)NCCc1ccncc1	-10	-1	18	47*	0	1
CC(=O)Nc1ccc2c(c1)Cc1ccc(Cl)cc1-2	3	0	-9	-5	0	1
CC(C)CC#Cc1ccc2c(c1)O[C@H](CN(C)Cc1cncnc1)[C@@H](C)CN([C@H](C)CO)S2(=O)=O	-15	-1	58*	8	-1	3
COc1cc(CN(CC(C)C)S(=O)(=O)c2ccccc2Br)cc(OC)c1	-33	43*	?	-2	0	.
Cc1ccc(S(=O)(=O)N(C)C[C@H]2OCCCC[C@H](C)Oc3ccc(NS(=O)(=O)c4ccccc4)cc3C(=O)N([C@@H](C)CO)C[C@H]2C)cc1	-8	0	0	7	4	23*
CC(=O)N1[C@H](CN(C(=O)c2ccccc2)C(C)C)[C@@H](c2ccccc2)[C@@H]1CO	.	0	-7	-3	0	1
CC(/C=C1\SC(=S)N(c2ccc(C(=O)O)cc2)C1=O)=C\c1ccccc1	2	0	-5	-6	0	34*

Screens: PubChem BioAssay, Broad Institute
